The test system of one data set is Rattus norvegicus. Nature of the data set: Anti-inflammatory activity in Brown Norway rat acute OVA model of TH2-driven lung inflammation assessed as protection against eosinophil recruitment in bronchoalveolar lavage fluid at 9 mg/kg, po pretreated for 30 mins followed by OVA challenge by DAPI staining based flow cytometry. The data set is classed as functional, organism-based. In a few lines:
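Male Brown Norway rats (250–300 g) sensitized i.p. with 10 μg OVA plus 20 mg Al(OH)₃ on days 1 and 7. Oral compound given 30 min before intratracheal OVA challenge on day 21 or 28, under isoflurane. BAL taken 48 h post-challenge. Leucocytes counted by flow cytometry, gated on FSC/SSC, with DAPI+ dead cells excluded.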
For orientation: Flow cytometry measures light scatter and fluorescence of single cells or particles in a stream.

Data set [1] can be described thus: Drug uptake in blood of Brown Norway rat acute OVA model of TH2-driven lung inflammation at 3 mg/kg, po pretreated for 30 mins followed by OVA challenge measured 1 hr post dose. The data set is classed as ADME, organism-based. The settings on record: read-out: Drug uptake. In a few lines:
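Sensitized Brown Norway rats given oral compound 30 min before intratracheal OVA challenge. Blood concentration taken 1 h after dosing, i.e. 30 min after challenge.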

The structures appear in SMILES notation. Calls of active or inactive are those of the source. The rule behind the calls is not given here.

Take `COc1ncc(-c2cc3c(c(NC(=O)CN4CCOCC4)c2)COC3)cc1NS(C)(=O)=O`: the result with Rattus norvegicus was inactive. For the same compound, in data set [1], the concentration at 1 h is 190 nM.

These data come from ChEMBL document CHEMBL4477235, “Evolution of a Novel, Orally Bioavailable Series of PI3Kδ Inhibitors from an Inhaled Lead for the Treatment of Respiratory Disease” (J Med Chem, 2016).
